Measured values: ChEMBL document CHEMBL1961794, “Regulation of circadian behaviour and metabolism by synthetic REV-ERB agonists” (Nature, 2012)
The source made the active and inactive calls. The calls are words filed in the database; no cut-off is given here.

Columns and labels:
[1] = molecular target: Nuclear receptor subfamily 1 group D member 2 (Homo sapiens, UniProt Q14995); experiment: Increased REV-ERB-beta LBD dependent repressor activity in HEK293 cell reporter assay; assay type: cell-based
[2] = Plasma concentration after 4 hours at 10mg/kg ip dose (10mg/ml suspension in 10%DMSO/10%Tween80); assay type: ADME, organism-based; details: mouse, read-out: Conc_plasma
Summary of the method: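 Mice received a single 10 mg/kg i.p. dose as a 10 mg/ml suspension in DMSO/Tween80/water (10/10/80). Plasma was sampled at 1, 2, 4 and 8 h post-injection and drug concentration reported in μM. Mean ± s.e.m., n=3.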

[3] = Plasma concentration after 2 hours at 100mg/kg ip dose (10mg/ml solution in 15% Cremophor); assay type: ADME, organism-based; details: mouse, read-out: Conc_plasma
Summary of the method: (§1)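 Single 100 mg/kg i.p. dose given to mice as a 10 mg/ml solution in 15% Cremophor. Plasma drug concentration (μM) was measured at 2 and 8 h post-injection. Mean ± s.e.m., n=3.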

[4] = Plasma concentration after 8 hours at 100mg/kg ip dose (10mg/ml solution in 15% Cremophor); assay type: ADME, organism-based; details: mouse, read-out: Conc_plasma; summary of the method: as §1
[5] = molecular target: Thyroid hormone receptor alpha (Homo sapiens) (UniProt P10827); experiment: Effect on THRA(NR1A1) dependent reporter activity in HEK293 cells at 20 uM; assay type: cell-based
Summary of the method: (§2)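 Cotransfection assay in HEK293 cells with Gal4 DNA-binding domain–nuclear receptor fusions, covering a panel of all 48 human nuclear receptors. Compounds were tested at 20 μM, with reporter luciferase as the read-out. Mean ± s.e.m., n=3.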

[6] = molecular target: Thyroid hormone receptor beta (Homo sapiens) (UniProt P10828); experiment: Effect on THRB(NR1A2) dependent reporter activity in HEK293 cells at 20 uM; assay type: cell-based; summary of the method: as §2
[7] = molecular target: Peroxisome proliferator-activated receptor gamma (Homo sapiens) (UniProt P37231); experiment: Effect on PPARG(NR1C3) dependent reporter activity in HEK293 cells at 20 uM; assay type: cell-based
Summary of the method: (§3)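 Specificity panel covering all 48 human nuclear receptors. HEK293 cells cotransfected with Gal4 DNA-binding domain–nuclear receptor fusions and a luciferase reporter. Compound tested at a single 20 μM concentration. Mean ± s.e.m., n=3.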

[8] = molecular target: Nuclear receptor ROR-alpha (Homo sapiens) (UniProt P35398); experiment: Effect on RORA(NR1F1) dependent reporter activity in HEK293 cells at 20 uM; assay type: cell-based; summary of the method: as §3
[9] = molecular target: Nuclear receptor ROR-gamma (Homo sapiens) (UniProt P51449); experiment: Effect on RORG(NR1F3) dependent reporter activity in HEK293 cells at 20 uM; assay type: cell-based; summary of the method: as §3
[10] = molecular target: Oxysterols receptor LXR-beta (Homo sapiens) (UniProt P55055); experiment: Effect on LXRB(NR1H2) dependent reporter activity in HEK293 cells at 20 uM; assay type: cell-based; summary of the method: as §3
[11] = molecular target: Bile acid receptor (Homo sapiens) (UniProt Q96RI1); experiment: Effect on BAR(NR1H4) dependent reporter activity in HEK293 cells at 20 uM; assay type: cell-based; summary of the method: as §3
[12] = molecular target: Nuclear receptor subfamily 1 group I member 2 (Homo sapiens, UniProt O75469); experiment: Effect on PXR(NR1I2) dependent reporter activity in HEK293 cells at 20 uM; assay type: cell-based; details: hek293, 20 µM; summary of the method: as §3
[13] = molecular target: Nuclear receptor subfamily 1 group I member 3 (Homo sapiens, UniProt Q14994); experiment: Effect on CAR(NR1I3) dependent reporter activity in HEK293 cells at 20 uM; assay type: cell-based; details: hek293, 20 µM; summary of the method: as §3
[14] = molecular target: Hepatocyte nuclear factor 4-alpha (Homo sapiens) (UniProt P41235); experiment: Effect on HNF4A(NR2A1) dependent reporter activity in HEK293 cells at 20 uM; assay type: cell-based; summary of the method: as §3
[15] = molecular target: Hepatocyte nuclear factor 4-gamma (Homo sapiens) (UniProt Q14541); experiment: Effect on HNF4G(NR2A2) dependent reporter activity in HEK293 cells at 20 uM; assay type: cell-based; summary of the method: as §3
[16] = molecular target: Retinoic acid receptor RXR-gamma (Homo sapiens) (UniProt P48443); experiment: Effect on RXRG(NR2B3) dependent reporter activity in HEK293 cells at 20 uM; assay type: cell-based; summary of the method: as §3
[17] = molecular target: Nuclear receptor subfamily 2 group E member 1 (Homo sapiens) (UniProt Q9Y466); experiment: Effect on TLX(NR2E1) dependent reporter activity in HEK293 cells at 20 uM; assay type: cell-based; summary of the method: as §2
[18] = molecular target: Photoreceptor-specific nuclear receptor (Homo sapiens) (UniProt Q9Y5X4); experiment: Effect on PNR(NR2E3) dependent reporter activity in HEK293 cells at 20 uM; assay type: cell-based; summary of the method: as §3
[19] = molecular target: COUP transcription factor 1 (Homo sapiens) (UniProt P10589); experiment: Effect on TFCOUP1(NR2F1) dependent reporter activity in HEK293 cells at 20 uM; assay type: cell-based; summary of the method: as §2
[20] = molecular target: Estrogen receptor (Homo sapiens) (UniProt P03372); experiment: Effect on ESR1(NR3A1) dependent reporter activity in HEK293 cells at 20 uM; assay type: cell-based; summary of the method: as §3
[21] = molecular target: Estrogen receptor beta (Homo sapiens) (UniProt Q92731); experiment: Effect on ESR2(NR3A2) dependent reporter activity in HEK293 cells at 20 uM; assay type: cell-based; summary of the method: as §3
[22] = molecular target: Steroid hormone receptor ERR1 (Homo sapiens) (UniProt P11474); experiment: Effect on ERR1(NR3B1) dependent reporter activity in HEK293 cells at 20 uM; assay type: cell-based; summary of the method: as §3
[23] = molecular target: Steroid hormone receptor ERR2 (Homo sapiens) (UniProt O95718); experiment: Effect on ERR2(NR3B2) dependent reporter activity in HEK293 cells at 20 uM; assay type: cell-based; summary of the method: as §3
[24] = molecular target: Estrogen-related receptor gamma (Homo sapiens) (UniProt P62508); experiment: Effect on ERR3(NR3B3) dependent reporter activity in HEK293 cells at 20 uM; assay type: cell-based; summary of the method: as §3
[25] = molecular target: Glucocorticoid receptor (Homo sapiens) (UniProt P04150); experiment: Effect on GCR(NR3C1) dependent reporter activity in HEK293 cells at 20 uM; assay type: cell-based; summary of the method: as §3
[26] = molecular target: Mineralocorticoid receptor (Homo sapiens) (UniProt P08235); experiment: Effect on MCR(NR3C2) dependent reporter activity in HEK293 cells at 20 uM; assay type: cell-based; summary of the method: as §3
[27] = molecular target: Androgen receptor (Homo sapiens) (UniProt P10275); experiment: Effect on AR(NR3C4) dependent reporter activity in HEK293 cells at 20 uM; assay type: cell-based; summary of the method: as §3
[28] = molecular target: Nuclear receptor subfamily 4 group A member 3 (Homo sapiens) (UniProt Q92570); experiment: Effect on NOR1(NR4A3) dependent reporter activity in HEK293 cells at 20 uM; assay type: cell-based; summary of the method: as §3
[29] = molecular target: Steroidogenic factor 1 (Homo sapiens) (UniProt Q13285); experiment: Effect on SF1(NR5A1) dependent reporter activity in HEK293 cells at 20 uM; assay type: cell-based; summary of the method: as §3
[30] = molecular target: Nuclear receptor subfamily 0 group B member 2 (Homo sapiens) (UniProt Q15466); experiment: Effect on SHP(NR0B2) dependent reporter activity in HEK293 cells at 20 uM; assay type: cell-based; summary of the method: as §2
[31] = molecular target: Nuclear receptor subfamily 6 group A member 1 (Homo sapiens) (UniProt Q15406); experiment: Effect on GCNF(NR6A1) dependent reporter activity in HEK293 cells at 20 uM; assay type: cell-based; summary of the method: as §3
[32] = molecular target: Nuclear receptor ROR-beta (Homo sapiens) (UniProt Q92753); experiment: Effect on RORB(NR1F2) dependent reporter activity in HEK293 cells at 20 uM
Nuclear receptor ROR-beta (Homo sapiens), sequence (Q92753 whole entry, looked up): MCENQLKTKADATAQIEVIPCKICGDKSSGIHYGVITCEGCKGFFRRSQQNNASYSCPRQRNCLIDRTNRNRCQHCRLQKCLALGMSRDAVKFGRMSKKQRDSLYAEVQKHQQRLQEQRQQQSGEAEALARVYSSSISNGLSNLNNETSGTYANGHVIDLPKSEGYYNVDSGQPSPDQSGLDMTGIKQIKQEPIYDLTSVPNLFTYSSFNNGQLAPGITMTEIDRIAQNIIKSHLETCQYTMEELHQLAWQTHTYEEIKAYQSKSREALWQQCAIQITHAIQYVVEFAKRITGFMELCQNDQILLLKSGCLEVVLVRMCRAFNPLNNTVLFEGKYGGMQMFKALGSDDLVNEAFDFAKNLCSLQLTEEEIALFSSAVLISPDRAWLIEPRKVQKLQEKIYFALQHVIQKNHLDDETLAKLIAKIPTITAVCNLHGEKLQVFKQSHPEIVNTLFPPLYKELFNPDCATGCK

Nuclear receptor subfamily 4 group A member 3 (Homo sapiens), sequence (Q92570 whole entry): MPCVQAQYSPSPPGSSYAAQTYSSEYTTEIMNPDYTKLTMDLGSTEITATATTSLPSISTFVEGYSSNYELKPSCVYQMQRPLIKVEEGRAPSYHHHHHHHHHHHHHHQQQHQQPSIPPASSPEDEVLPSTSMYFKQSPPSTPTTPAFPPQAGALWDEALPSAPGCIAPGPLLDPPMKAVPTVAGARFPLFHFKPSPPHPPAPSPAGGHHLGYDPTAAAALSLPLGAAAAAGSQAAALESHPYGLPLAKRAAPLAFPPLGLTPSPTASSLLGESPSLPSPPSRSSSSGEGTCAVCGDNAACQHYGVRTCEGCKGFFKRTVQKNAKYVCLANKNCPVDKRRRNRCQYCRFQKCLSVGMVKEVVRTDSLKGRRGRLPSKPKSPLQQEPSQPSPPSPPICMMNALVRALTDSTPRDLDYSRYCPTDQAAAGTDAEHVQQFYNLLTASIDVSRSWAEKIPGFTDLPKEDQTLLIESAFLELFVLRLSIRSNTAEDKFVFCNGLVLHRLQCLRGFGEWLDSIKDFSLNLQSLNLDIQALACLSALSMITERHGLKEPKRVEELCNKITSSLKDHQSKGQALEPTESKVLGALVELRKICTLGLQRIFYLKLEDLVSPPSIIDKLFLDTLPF
Hepatocyte nuclear factor 4-alpha (Homo sapiens), sequence (P41235 whole entry): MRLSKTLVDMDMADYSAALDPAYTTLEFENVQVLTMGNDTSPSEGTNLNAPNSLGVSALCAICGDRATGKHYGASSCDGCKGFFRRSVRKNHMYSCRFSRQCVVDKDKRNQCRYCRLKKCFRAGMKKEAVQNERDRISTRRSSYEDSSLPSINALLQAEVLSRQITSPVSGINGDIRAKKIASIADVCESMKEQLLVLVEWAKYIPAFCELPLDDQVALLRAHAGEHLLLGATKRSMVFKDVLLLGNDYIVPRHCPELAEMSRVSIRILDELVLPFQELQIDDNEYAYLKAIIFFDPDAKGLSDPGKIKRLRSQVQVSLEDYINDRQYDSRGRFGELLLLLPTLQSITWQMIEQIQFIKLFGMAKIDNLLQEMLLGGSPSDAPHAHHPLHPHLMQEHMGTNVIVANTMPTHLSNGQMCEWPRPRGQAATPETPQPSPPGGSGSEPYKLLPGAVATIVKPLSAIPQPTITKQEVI
Steroid hormone receptor ERR2 (Homo sapiens), sequence (O95718 whole entry): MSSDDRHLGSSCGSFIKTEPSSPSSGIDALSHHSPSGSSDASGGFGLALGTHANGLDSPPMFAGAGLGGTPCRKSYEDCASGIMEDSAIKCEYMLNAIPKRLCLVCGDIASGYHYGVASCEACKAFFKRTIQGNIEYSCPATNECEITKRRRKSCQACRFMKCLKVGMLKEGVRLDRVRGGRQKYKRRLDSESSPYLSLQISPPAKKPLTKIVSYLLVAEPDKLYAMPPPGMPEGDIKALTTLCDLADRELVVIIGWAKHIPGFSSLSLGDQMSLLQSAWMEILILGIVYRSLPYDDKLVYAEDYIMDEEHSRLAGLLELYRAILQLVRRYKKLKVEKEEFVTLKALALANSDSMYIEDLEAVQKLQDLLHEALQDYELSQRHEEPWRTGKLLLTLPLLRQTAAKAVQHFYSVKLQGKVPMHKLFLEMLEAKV
Nuclear receptor subfamily 6 group A member 1 (Homo sapiens), sequence (Q15406 whole entry): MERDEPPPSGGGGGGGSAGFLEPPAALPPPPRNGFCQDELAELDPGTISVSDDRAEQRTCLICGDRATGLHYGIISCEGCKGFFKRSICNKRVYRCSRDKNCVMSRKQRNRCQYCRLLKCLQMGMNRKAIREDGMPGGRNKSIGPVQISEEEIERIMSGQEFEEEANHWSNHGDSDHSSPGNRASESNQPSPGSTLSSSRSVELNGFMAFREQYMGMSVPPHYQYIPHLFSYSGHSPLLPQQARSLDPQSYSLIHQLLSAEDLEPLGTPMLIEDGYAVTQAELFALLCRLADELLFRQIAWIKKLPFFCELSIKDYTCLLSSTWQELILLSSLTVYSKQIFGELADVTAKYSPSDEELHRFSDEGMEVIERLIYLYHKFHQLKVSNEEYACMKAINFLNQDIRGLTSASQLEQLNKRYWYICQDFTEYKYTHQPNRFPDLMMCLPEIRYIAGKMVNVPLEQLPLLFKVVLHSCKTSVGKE
Thyroid hormone receptor alpha (Homo sapiens), sequence (P10827 whole entry, the tested form may be a part): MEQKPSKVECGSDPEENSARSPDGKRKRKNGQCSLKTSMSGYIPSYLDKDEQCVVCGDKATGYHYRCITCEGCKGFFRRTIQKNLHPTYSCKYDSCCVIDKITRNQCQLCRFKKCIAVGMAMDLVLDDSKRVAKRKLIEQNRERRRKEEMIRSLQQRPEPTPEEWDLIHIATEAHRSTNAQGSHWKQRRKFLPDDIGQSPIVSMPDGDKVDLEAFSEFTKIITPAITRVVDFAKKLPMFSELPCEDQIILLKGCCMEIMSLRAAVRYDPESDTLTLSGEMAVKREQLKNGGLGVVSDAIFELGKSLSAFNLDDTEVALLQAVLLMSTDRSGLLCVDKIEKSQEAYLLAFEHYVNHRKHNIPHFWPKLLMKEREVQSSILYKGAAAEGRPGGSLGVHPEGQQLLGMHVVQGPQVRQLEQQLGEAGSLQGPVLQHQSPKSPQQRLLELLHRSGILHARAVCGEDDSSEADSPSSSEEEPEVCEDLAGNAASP
Hepatocyte nuclear factor 4-gamma (Homo sapiens), sequence (Q14541 whole entry): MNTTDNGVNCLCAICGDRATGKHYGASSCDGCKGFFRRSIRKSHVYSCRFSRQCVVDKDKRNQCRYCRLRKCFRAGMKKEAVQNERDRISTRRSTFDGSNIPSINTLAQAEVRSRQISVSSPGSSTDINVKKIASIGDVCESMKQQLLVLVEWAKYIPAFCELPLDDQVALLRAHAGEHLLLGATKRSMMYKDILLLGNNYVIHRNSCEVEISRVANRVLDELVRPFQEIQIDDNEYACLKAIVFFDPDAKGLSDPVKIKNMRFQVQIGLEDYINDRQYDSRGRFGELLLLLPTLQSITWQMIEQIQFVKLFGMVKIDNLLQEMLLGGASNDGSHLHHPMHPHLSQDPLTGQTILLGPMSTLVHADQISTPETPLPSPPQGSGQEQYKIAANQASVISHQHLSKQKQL
Thyroid hormone receptor beta (Homo sapiens), sequence (P10828 whole entry): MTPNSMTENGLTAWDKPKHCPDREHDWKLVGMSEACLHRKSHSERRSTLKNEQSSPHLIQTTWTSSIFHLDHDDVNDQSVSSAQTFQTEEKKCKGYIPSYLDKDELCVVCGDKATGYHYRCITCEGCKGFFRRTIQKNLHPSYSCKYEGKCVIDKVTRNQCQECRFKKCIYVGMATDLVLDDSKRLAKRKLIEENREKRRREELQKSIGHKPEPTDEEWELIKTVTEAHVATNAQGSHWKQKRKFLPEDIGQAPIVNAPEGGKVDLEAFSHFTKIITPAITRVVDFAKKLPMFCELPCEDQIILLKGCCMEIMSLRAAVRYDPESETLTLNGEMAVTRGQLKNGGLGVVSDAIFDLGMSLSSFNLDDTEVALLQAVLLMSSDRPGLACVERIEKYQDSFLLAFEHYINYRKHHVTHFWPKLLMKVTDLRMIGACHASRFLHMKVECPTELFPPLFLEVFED
Nuclear receptor ROR-alpha (Homo sapiens), sequence (P35398 whole entry): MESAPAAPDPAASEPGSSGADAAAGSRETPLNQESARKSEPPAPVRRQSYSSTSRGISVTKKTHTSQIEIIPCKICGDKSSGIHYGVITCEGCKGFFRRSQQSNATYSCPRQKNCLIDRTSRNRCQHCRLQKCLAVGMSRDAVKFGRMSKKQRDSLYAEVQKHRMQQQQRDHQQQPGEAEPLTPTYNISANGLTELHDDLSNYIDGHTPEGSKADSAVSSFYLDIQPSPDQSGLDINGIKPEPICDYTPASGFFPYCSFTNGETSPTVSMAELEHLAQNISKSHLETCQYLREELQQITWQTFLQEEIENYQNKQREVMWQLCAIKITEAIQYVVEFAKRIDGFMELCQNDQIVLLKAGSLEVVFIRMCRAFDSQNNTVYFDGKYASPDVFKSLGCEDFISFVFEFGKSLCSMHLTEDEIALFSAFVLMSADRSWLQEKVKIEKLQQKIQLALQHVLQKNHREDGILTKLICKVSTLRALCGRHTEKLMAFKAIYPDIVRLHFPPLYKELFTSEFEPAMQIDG
Estrogen-related receptor gamma (Homo sapiens), sequence (P62508 whole entry): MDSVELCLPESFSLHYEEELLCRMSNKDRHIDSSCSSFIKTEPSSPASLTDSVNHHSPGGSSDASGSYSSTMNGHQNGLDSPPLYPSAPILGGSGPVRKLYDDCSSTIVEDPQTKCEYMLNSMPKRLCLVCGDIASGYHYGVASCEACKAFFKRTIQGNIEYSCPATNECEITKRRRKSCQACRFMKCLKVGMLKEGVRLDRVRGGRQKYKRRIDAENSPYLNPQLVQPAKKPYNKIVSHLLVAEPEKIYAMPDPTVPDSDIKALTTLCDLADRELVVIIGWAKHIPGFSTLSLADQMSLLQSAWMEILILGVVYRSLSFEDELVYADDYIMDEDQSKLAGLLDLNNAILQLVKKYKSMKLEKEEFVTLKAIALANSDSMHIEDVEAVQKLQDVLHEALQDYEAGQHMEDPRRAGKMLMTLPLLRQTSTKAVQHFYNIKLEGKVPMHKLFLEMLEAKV

Row | SMILES | IC50 [1] | concentration at 4 h [2] [nM] | concentration at 2 h [3] [nM] | concentration at 8 h [4] [nM] | inhibition [5] | inhibition [6] | inhibition [7] | inhibition [8] | inhibition [9] | inhibition [10] | inhibition [11] | Inhibition [12] | Inhibition [13] | inhibition [14] | inhibition [15] | inhibition [16] | inhibition [17] | inhibition [18] | inhibition [19] | inhibition [20] | further results
1 | CCOC(=O)N1CCC(CN(Cc2ccc(Cl)cc2)Cc2ccc([N+](=O)[O-])s2)C1 (centres undefined) [SR9009] | 800 nM (agonist) | 220 | 22900 | 1500 | inactive | inactive | inactive | inactive | inactive | inactive | inactive | Not Active | Not Active | inactive | inactive | inactive | inactive | inactive | inactive | inactive | inhibition [21]: inactive; inhibition [22]: inactive; inhibition [23]: inactive; inhibition [24]: inactive; inhibition [25]: inactive; inhibition [26]: inactive; inhibition [27]: inactive; inhibition [28]: inactive; inhibition [29]: inactive; inhibition [30]: inactive; inhibition [31]: inactive; inhibition [32]: inactive
2 | CCCCCNC(=O)N1CCC(CN(Cc2ccc(Cl)cc2)Cc2ccc([N+](=O)[O-])s2)C1 (centres undefined) [SR9011] | 560 nM (agonist) | 110 | 15300 | 740 | inactive | inactive | inactive | inactive | inactive | inactive | inactive | Not Active | Not Active | inactive | inactive | inactive | inactive | inactive | inactive | inactive | inhibition [21]: inactive; inhibition [22]: inactive; inhibition [23]: inactive; inhibition [24]: inactive; inhibition [25]: inactive; inhibition [26]: inactive; inhibition [27]: inactive; inhibition [28]: inactive; inhibition [29]: inactive; inhibition [30]: inactive; inhibition [31]: inactive; inhibition [32]: inactive
